Assays:
[1] = tested on: HT-29; test: Antiproliferative activity against human HT-29 cells assessed as inhibition of cell proliferation measured after 48 hrs by MTT assay; type: functional, cell-based; conditions: HT-29, 48 h
Outline: (§1)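 Cells tested by MTT: pancreatic Panc-1, breast MCF-7, colon HT-29 and A-549. Doxorubicin run alongside as the reference compound.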

[2] = tested on: MCF7; test: Antiproliferative activity against human MCF7 cells assessed as inhibition of cell proliferation measured after 48 hrs by MTT assay; type: functional, cell-based; conditions: MCF7, 48 h; outline: as §1
[3] = tested on: A549; test: Antiproliferative activity against human A549 cells assessed as inhibition of cell proliferation measured after 48 hrs by MTT assay; type: functional, cell-based; conditions: A549, 48 h; outline: as §1
[4] = tested on: PANC-1; test: Antiproliferative activity against human PANC1 cells assessed as inhibition of cell proliferation measured after 48 hrs by MTT assay; type: functional, cell-based; conditions: PANC-1, 48 h; outline: as §1
[5] = Cytotoxicity against human MCF10A cells assessed as cell viability at 50 uM measured after 4 days by MTT assay relative to control; type: cell-based, MCF-10A; conditions: read-out: Activity
[6] = target: Epidermal growth factor receptor (Homo sapiens, UniProt P00533); test: Inhibition of human EGFR measured after 3 hrs by ELISA
Epidermal growth factor receptor, sequence (P00533 whole entry): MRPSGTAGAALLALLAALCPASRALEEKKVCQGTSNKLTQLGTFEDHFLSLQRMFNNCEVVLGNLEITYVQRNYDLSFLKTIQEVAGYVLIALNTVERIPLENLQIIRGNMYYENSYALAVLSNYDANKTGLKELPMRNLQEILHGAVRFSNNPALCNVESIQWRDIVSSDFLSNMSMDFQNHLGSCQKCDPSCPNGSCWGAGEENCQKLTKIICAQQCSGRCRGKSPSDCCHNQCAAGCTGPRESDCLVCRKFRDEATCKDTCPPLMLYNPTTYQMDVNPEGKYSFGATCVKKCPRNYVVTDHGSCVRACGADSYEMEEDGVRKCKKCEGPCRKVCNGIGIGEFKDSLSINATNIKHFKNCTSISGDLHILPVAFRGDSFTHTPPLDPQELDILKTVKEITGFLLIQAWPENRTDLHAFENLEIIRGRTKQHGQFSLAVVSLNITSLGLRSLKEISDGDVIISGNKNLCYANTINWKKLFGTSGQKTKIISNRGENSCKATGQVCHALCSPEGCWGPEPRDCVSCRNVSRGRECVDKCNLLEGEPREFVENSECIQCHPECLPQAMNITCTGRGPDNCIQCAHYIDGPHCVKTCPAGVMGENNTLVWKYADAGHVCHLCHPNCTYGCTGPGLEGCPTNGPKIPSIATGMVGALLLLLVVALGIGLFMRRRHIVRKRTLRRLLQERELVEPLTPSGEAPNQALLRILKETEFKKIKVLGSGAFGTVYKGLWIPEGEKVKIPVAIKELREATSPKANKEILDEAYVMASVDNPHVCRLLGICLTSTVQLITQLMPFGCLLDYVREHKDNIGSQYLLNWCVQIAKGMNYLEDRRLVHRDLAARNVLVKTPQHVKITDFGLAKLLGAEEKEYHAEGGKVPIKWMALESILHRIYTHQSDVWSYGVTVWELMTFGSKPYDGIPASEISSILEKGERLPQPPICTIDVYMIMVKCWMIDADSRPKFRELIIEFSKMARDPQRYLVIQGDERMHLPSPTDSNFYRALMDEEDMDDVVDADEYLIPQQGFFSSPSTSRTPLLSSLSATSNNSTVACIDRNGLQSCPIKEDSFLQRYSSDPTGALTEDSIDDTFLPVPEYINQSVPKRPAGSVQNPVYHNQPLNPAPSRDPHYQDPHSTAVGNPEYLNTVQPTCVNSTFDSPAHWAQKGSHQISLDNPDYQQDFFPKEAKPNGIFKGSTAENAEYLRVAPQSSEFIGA

[7] = tested on: PANC-1; test: Induction of apoptosis in human PANC1 cells assessed as increase in caspase 3 level measured after 24 to 48 hrs relative to control; type: functional
Outline: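 Active caspase-3 protein in treated Panc-1 cells quantified as pg/mL. Reported as fold increase over untreated control cells, with doxorubicin as the reference drug.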

[8] = tested on: PANC-1; test: Cell cycle arrest in human PANC1 cells assessed as accumulation at pre G1 phase measured after 24 hrs by annexin v propidium iodide staining based flow cytometric analysis (reference value: 1.79%); type: functional
[9] = tested on: PANC-1; test: Induction of apoptosis in human PANC1 cells assessed as increase in cytochrome C level using TMB substrate measured after 24 hrs relative to control; type: functional
Outline: (§2)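 Caspase-8, caspase-9 and cytochrome c levels in treated Panc-1 cells expressed as fold change relative to untreated control cells.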

[10] = tested on: PANC-1; test: Induction of apoptosis in human PANC1 cells assessed as increase in BAX level by Sybr-green dye based RT-PCR analysis relative to control; type: functional
[11] = tested on: PANC-1; test: Induction of apoptosis in human PANC1 cells assessed as increase in caspase 9 level measured after 24 to 48 hrs relative to control; type: functional; outline: as §2
[12] = tested on: PANC-1; test: Induction of apoptosis in human PANC1 cells assessed as downregulation of Bcl-2 expression level by Sybr-green dye based RT-PCR analysis relative to control; type: functional
[13] = tested on: PANC-1; test: Induction of apoptosis in human PANC1 cells assessed as increase in caspase 8 level measured after 24 to 48 hrs relative to control; type: functional; outline: as §2
[14] = tested on: PANC-1; test: Cell cycle arrest in human PANC1 cells assessed as accumulation at G2/M phase measured after 24 hrs by annexin v propidium iodide staining based flow cytometric analysis (reference value: 9.95 %); type: functional
[15] = tested on: PANC-1; test: Induction of apoptosis in human PANC1 cells assessed as proportion of late apoptotic cells measured after 24 hrs by annexin v propidium iodide staining based flow cytometric analysis; type: functional
[16] = tested on: PANC-1; test: Induction of apoptosis in human PANC1 cells assessed as proportion of necrotic cells measured after 24 hrs by annexin v propidium iodide staining based flow cytometric analysis; type: functional
[17] = tested on: PANC-1; test: Cell cycle arrest in human PANC1 cells assessed as accumulation at G0/G1 phase measured after 24 hrs by annexin v propidium iodide staining based flow cytometric analysis (reference value: 53.64%); type: functional
[18] = tested on: PANC-1; test: Induction of apoptosis in human PANC1 cells assessed as proportion of early apoptotic cells measured after 24 hrs by annexin v propidium iodide staining based flow cytometric analysis; type: functional

| SMILES | IC50 [1] [µM] | IC50 [2] [µM] | IC50 [3] [µM] | IC50 [4] [µM] | viability at 96 h, 50 µM [5] [%] | other results |
| --- | --- | --- | --- | --- | --- | --- |
| Cn1c(=O)c2[nH]c(SCC(=O)c3ccc(Cl)cc3)nc2n(C)c1=O | 9.9 | 8.4 | 8.4 | 7.2 | > 90 | – |
| COc1ccc(/C(CSc2nc3c([nH]2)c(=O)n(C)c(=O)n3C)=N\O)cc1 | 1.7 | 0.8 | 1.5 | 0.91 | > 90 | – |
| CC(=O)c1ccc(NC(=O)CSc2nc3[nH]c(=O)n(C)c(=O)c3[nH]2)cc1 | 6.9 | 6.1 | 7.7 | 5.9 | > 90 | – |
| Cn1c(=O)c2[nH]c(SC/C(=N/O)c3ccc(Br)cc3)nc2n(C)c1=O | 1.7 | 1.3 | 1.8 | 1.7 | > 90 | IC50 [6]: 450 nM; fold change (FC) [7]: 5.91 |
| Cn1c(=O)c2[nH]c(SCC(=O)c3ccccc3)nc2n(C)c1=O | 5.9 | 5.1 | 6.7 | 4.9 | > 90 | – |
| COc1cccc2c1C(=O)c1c(O)c3c(c(O)c1C2=O)C[C@@](O)(C(=O)CO)C[C@@H]3O[C@H]1C[C@H](N)[C@H](O)[C@H](C)O1 [DOXORUBICIN] | 1.01 | – | 1.21 | 1.41 | – | Activity [8]: 22.17% |
| Cn1c(=O)c2[nH]c(SC/C(=N/O)c3ccccc3)nc2n(C)c1=O | 6.7 | 5.9 | 6.1 | 5.5 | > 90 | – |
| CC(=O)c1ccc(NC(=O)CSc2nc3c([nH]2)c(=O)n(C)c(=O)n3C)cc1 | 6.4 | 6.1 | 6.9 | 5.1 | > 90 | – |
| Cn1c(=O)[nH]c2nc(SCC(=O)c3ccc(Cl)cc3)[nH]c2c1=O | 7.2 | 6.3 | 8.1 | 6.1 | > 90 | – |
| COc1ccc(/C(CSc2nc3[nH]c(=O)n(C)c(=O)c3[nH]2)=N\O)cc1 | 1.7 | 1.8 | 1.5 | 1.91 | > 90 | fold change (FC) [9]: 11.43; IC50 [6]: 710 nM; fold change (FC) [10]: 8.9; fold change (FC) [11]: 14.49; fold change (FC) [12]: 0.3378; fold change (FC) [13]: 2.58; fold change (FC) [7]: 7.65 |
| Cn1c(=O)[nH]c2nc(SC/C(=N/O)c3ccc(Br)cc3)[nH]c2c1=O | 2 | 1.7 | 2.1 | 2.1 | > 90 | IC50 [6]: 2880 nM; fold change (FC) [7]: 4.99 |
| COc1ccc(C(=O)CSc2nc3[nH]c(=O)n(C)c(=O)c3[nH]2)cc1 | 6.7 | 5.9 | 6.1 | 5.5 | > 90 | – |
| Cn1c(=O)[nH]c2nc(SCC(=O)c3ccccc3)[nH]c2c1=O | 11.1 | 11.6 | 11.9 | 9.4 | > 90 | – |
| COc1ccc(C(=O)CSc2nc3c([nH]2)c(=O)n(C)c(=O)n3C)cc1 | 8.1 | 7.6 | 7.9 | 6.4 | > 90 | – |
| Cn1c(=O)[nH]c2nc(SC/C(=N/O)c3ccc(Cl)cc3)[nH]c2c1=O | 1.8 | 1.4 | 1.89 | 1.7 | > 90 | fold change (FC) [9]: 10.2; IC50 [6]: 820 nM; fold change (FC) [10]: 12.7; fold change (FC) [11]: 15.68; Activity [14]: 34.36%; fold change (FC) [12]: 0.239; Activity [15]: 8.86%; Activity [16]: 2.37%; Activity [17]: 35.08%; Activity [8]: 17.34%; Activity [18]: 6.11%; fold change (FC) [13]: 3.47; fold change (FC) [7]: 8.06 |
| C/C(=N/O)c1ccc(NC(=O)CSc2nc3c([nH]2)c(=O)n(C)c(=O)n3C)cc1 | 3.1 | 5.3 | 6.6 | 4.6 | > 90 | – |
| C/C(=N/O)c1ccc(NC(=O)CSc2nc3[nH]c(=O)n(C)c(=O)c3[nH]2)cc1 | 6.2 | 9.1 | 7.3 | 7.7 | > 90 | – |
| Cn1c(=O)[nH]c2nc(SC/C(=N/O)c3ccccc3)[nH]c2c1=O | 2.1 | 4.3 | 5.6 | 3.6 | > 90 | – |
| Cn1c(=O)[nH]c2nc(SCC(=O)c3ccc(Br)cc3)[nH]c2c1=O | 11.5 | 11.2 | 11.9 | 9.7 | > 90 | – |
| Cn1c(=O)c2[nH]c(SC/C(=N/O)c3ccc(Cl)cc3)nc2n(C)c1=O | 1.2 | 1 | 1.5 | 1.3 | > 90 | IC50 [6]: 400 nM; fold change (FC) [7]: 4.11 |
| Cn1c(=O)c2[nH]c(SCC(=O)c3ccc(Br)cc3)nc2n(C)c1=O | 6.5 | 7.6 | 7.9 | 7.4 | > 90 | – |
